Assay results published in paper PMC7003538 (Biochemistry, 2019).

What was measured:
Assay in all cases: UV-Vis spectral titration
Type in all cases: binding
CYP3A4 [1] = target: CYP3A4 (Homo sapiens, UniProt P08684, F213A/S18F)
Summary of the method: (§1)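 Human CYP3A4 (NF-14 construct, C-terminal pentahistidine tag, pCWori+ vector), wild type or F213 mutant, was incorporated into POPC Nanodiscs. The enzyme at 1-2 µM was titrated at 37 °C with test compound added in methanol (final methanol <1.5%), and UV-Vis spectra were read for the heme high-spin shift. Mixed titrations kept a fixed 1:12 steroid:second-substrate molar ratio.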

CYP3A4 [2] = target: CYP3A4 (Homo sapiens, UniProt P08684, F213S/S18F)
Summary of the method: as §1

CYP3A4 [3] = target: CYP3A4 (Homo sapiens, UniProt P08684, F213Y/S18F)
Summary of the method: as §1

CYP3A4 [4] = target: CYP3A4 (Homo sapiens, UniProt P08684, S18F)
Summary of the method: as §1

CYP3A4 (Homo sapiens, UniProt P08684, S18F), sequence (P08684 13-503 S18F limits assumed): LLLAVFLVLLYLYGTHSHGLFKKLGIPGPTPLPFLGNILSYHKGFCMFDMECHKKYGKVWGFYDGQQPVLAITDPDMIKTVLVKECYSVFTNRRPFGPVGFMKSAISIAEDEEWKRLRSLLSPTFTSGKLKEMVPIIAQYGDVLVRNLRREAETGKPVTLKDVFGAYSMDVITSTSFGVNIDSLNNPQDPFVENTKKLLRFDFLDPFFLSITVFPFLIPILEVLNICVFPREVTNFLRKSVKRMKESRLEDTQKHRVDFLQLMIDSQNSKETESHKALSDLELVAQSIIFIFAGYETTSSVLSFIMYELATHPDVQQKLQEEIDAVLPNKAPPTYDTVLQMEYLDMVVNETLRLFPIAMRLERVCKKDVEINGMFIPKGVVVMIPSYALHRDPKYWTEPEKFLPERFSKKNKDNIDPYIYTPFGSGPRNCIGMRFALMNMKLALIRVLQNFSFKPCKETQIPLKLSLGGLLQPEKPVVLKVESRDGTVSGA
CYP3A4 (Homo sapiens, UniProt P08684, F213Y/S18F), sequence (P08684 13-503 S18F/F213Y limits assumed): as the sequence (P08684 13-503 S18F limits assumed) above, with F201Y counted along it
CYP3A4 (Homo sapiens, UniProt P08684, F213S/S18F), sequence (P08684 13-503 S18F/F213S limits assumed): as the sequence (P08684 13-503 S18F limits assumed) above, with F201S counted along it
CYP3A4 (Homo sapiens, UniProt P08684, F213A/S18F), sequence (P08684 13-503 S18F/F213A limits assumed): as the sequence (P08684 13-503 S18F limits assumed) above, with F201A counted along it

SMILES: CC(=O)[C@H]1CC[C@H]2[C@@H]3CCC4=CC(=O)CC[C@]4(C)[C@H]3CC[C@]12C [progesterone]
- Kd (CYP3A4 [1]): 24.3 µM
- Kd (CYP3A4 [2]): 24.2 µM
- Kd (CYP3A4 [3]): 21.8 µM
- Kd (CYP3A4 [4]): 31 µM
